According to ChEMBL document CHEMBL2311431, “Synthesis and biological evaluation of some 5-arylidene-2-(1,3-thiazol-2-ylimino)-1,3-thiazolidin-4-ones as dual anti-inflammatory/antimicrobial agents” (Bioorg Med Chem, 2013):
Converted amounts (≈) assume the structure as drawn. The source made the active and inactive calls. No cut-off for these calls is given here.

Columns and labels:
Aspergillus niger [1] = test: Fungicidal activity against Aspergillus niger ATCC 6275 after 72 hrs by serial subcultivation method; format: functional; details: ATCC 6275, 72 h
Escherichia coli [2] = test: Bactericidal activity against Escherichia coli ATCC 35210 after 72 hrs by serial subcultivation method; format: functional; details: ATCC 35210, 72 h
Micrococcus flavus [3] = test: Bactericidal activity against Micrococcus flavus ATCC 10240 after 72 hrs by serial subcultivation method; format: functional; details: ATCC 10240, 72 h
Penicillium ochrochloron [4] = test: Fungicidal activity against Penicillium ochrochloron ATCC 9112 after 72 hrs by serial subcultivation method; format: functional; details: ATCC 9112, 72 h
Talaromyces funiculosus [5] = test: Antifungal activity against Penicillium funiculosum ATCC 36839 after 72 hrs by serial dilution technique; format: functional; details: ATCC 36839, 72 h
Summary of the method: (§1)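 Serial dilution in malt broth; compounds from 1 mg/ml stocks in 5% DMSO; 72 h at 28 °C. MIC is the lowest concentration with no visible growth under a binocular microscope. Run in duplicate, repeated three times.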

Micrococcus flavus [6] = test: Antibacterial activity against Micrococcus flavus ATCC 10240 after 24 hr by microdilution test; format: functional; details: ATCC 10240, 24 h
Summary of the method: (§2)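 Broth microdilution in LB medium, about 1.0×10^4 cfu per well; compounds from 1 mg/ml stocks in 5% DMSO. Incubated 24 h. MIC is the lowest concentration with no visible growth under a binocular microscope. Run in duplicate, repeated three times.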

Trichoderma viride [7] = test: Antifungal activity against Trichoderma viride IAM 5061 after 72 hrs by serial dilution technique; format: functional; details: IAM 5061, 72 h; summary of the method: as §1
Bacillus cereus [8] = test: Bactericidal activity against Bacillus cereus clinical isolate after 72 hrs by serial subcultivation method; format: functional
Aspergillus flavus [9] = test: Fungicidal activity against Aspergillus flavus ATCC 9643 after 72 hrs by serial subcultivation method; format: functional; details: ATCC 9643, 72 h
Mus musculus [10] = test: Acute toxicity in AKR mouse up to 0.5 mmol/kg, ip; format: organism-based; details: in vivo
Penicillium ochrochloron [11] = test: Antifungal activity against Penicillium ochrochloron ATCC 9112 after 72 hrs by serial dilution technique; format: functional; details: ATCC 9112, 72 h; summary of the method: as §1
Escherichia coli [12] = test: Antibacterial activity against Escherichia coli ATCC 35210 after 24 hr by microdilution test; format: functional; details: ATCC 35210, 24 h; summary of the method: as §2
Bacillus cereus [13] = test: Antibacterial activity against Bacillus cereus clinical isolate after 24 hr by microdilution test; format: functional; summary of the method: as §2
Listeria monocytogenes [14] = test: Bactericidal activity against Listeria monocytogenes NCTC 7973 after 72 hrs by serial subcultivation method; format: functional; details: NCTC 7973, 72 h
Aspergillus flavus [15] = test: Antifungal activity against Aspergillus flavus ATCC 9643 after 72 hrs by serial dilution technique; format: functional; details: ATCC 9643, 72 h; summary of the method: as §1
Aspergillus fumigatus [16] = test: Antifungal activity against Aspergillus fumigatus after 72 hrs by serial dilution technique; format: functional; summary of the method: as §1
Aspergillus niger [17] = test: Antifungal activity against Aspergillus niger ATCC 6275 after 72 hrs by serial dilution technique; format: functional; details: ATCC 6275, 72 h; summary of the method: as §1
Aspergillus fumigatus [18] = test: Fungicidal activity against Aspergillus fumigatus after 72 hrs by serial subcultivation method; format: functional
Pseudomonas aeruginosa [19] = test: Antibacterial activity against Pseudomonas aeruginosa ATCC 27853 after 24 hr by microdilution test; format: functional; details: ATCC 27853, 24 h; summary of the method: as §2
Trichoderma viride [20] = test: Fungicidal activity against Trichoderma viride IAM 5061 after 72 hrs by serial subcultivation method; format: functional; details: IAM 5061, 72 h
Pseudomonas aeruginosa [21] = test: Bactericidal activity against Pseudomonas aeruginosa ATCC 27853 after 72 hrs by serial subcultivation method; format: functional; details: ATCC 27853, 72 h
Listeria monocytogenes [22] = test: Antibacterial activity against Listeria monocytogenes NCTC 7973 after 24 hr by microdilution test; format: functional; details: NCTC 7973, 24 h; summary of the method: as §2
Mus musculus [23] = test: Antiinflammatory activity in AKR mouse assessed as inhibition of carrageenan-induced paw edema at 0.01 mmol/kg, ip measured after 3.5 hrs of carrageenan-challenge; format: functional
Summary of the method: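 AKR mice of both sexes (pregnant females excluded), 6-10 per group, fasted during the experiment. Edema induced by intradermal 0.05 mL of 2% carrageenin into the right hind paw. Compound given at 0.01 mmol/kg ip, suspended in water with Tween-80, at the same time as carrageenin.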

Talaromyces funiculosus [24] = test: Fungicidal activity against Penicillium funiculosum ATCC 36839 after 72 hrs by serial subcultivation method; format: functional; details: ATCC 36839, 72 h
Staphylococcus aureus [25] = test: Antibacterial activity against Staphylococcus aureus ATCC 6538 after 24 hr by microdilution test; format: functional; details: ATCC 6538, 24 h; summary of the method: as §2
Staphylococcus aureus [26] = test: Bactericidal activity against Staphylococcus aureus ATCC 6538 after 72 hrs by serial subcultivation method; format: functional; details: ATCC 6538, 72 h
[27] = biological target: T1, Prostaglandin G/H synthase 1 (Ovis aries) (UniProt P05979); test: Inhibition of ovine COX1 assessed as inhibition of PGF2a production by enzyme immunoassay; design: concentration or dose not given beside the values
T1 sequence (whole entry): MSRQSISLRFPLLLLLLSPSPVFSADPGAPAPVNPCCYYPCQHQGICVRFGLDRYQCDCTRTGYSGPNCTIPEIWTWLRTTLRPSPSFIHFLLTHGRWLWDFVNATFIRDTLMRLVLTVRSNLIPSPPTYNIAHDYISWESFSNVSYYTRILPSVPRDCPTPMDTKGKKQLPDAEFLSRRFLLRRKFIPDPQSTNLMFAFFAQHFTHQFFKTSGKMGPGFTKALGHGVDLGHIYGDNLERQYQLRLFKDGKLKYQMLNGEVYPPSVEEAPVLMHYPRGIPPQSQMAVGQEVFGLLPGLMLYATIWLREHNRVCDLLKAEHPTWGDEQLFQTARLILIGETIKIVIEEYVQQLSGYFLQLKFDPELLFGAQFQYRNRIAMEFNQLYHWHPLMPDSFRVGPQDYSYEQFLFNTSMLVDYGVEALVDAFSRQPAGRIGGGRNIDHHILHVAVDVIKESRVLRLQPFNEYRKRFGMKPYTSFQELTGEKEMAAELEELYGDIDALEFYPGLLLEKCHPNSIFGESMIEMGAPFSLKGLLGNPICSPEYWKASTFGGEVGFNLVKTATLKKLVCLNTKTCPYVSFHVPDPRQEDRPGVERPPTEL
Summary of the method: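 Ovine COX-1 from a commercial screening kit, tested with 0.1 µM arachidonic acid, which is below the saturating level. COX-derived PGH2 is reduced by SnCl2 to PGF2a, quantified by enzyme immunoassay with a broad prostaglandin antibody. At least triplicate.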

[28] = Inhibition of soybean lipoxygenase assessed as inhibition of sodium linolate conversion to 13-hydroperoxylinoleic acid after 4 mins by spectrophotometry; design: species or system Glycine max

SMILES | MFC (Aspergillus niger [1]) | MFC (Penicillium ochrochloron [4]) | MIC (Talaromyces funiculosus [5]) | MIC (Trichoderma viride [7]) | MFC (Aspergillus flavus [9]) | MIC (Penicillium ochrochloron [11]) | MIC (Aspergillus flavus [15]) | MIC (Aspergillus fumigatus [16]) | MIC (Aspergillus niger [17]) | MFC (Aspergillus fumigatus [18]) | MFC (Trichoderma viride [20]) | MFC (Talaromyces funiculosus [24]) | further results
CN(C)c1ccc(/C=C2\S/C(=N/c3nccs3)NC2=O)cc1 | 15.2 µM (≈ 5.02 µg/mL) | 15.2 µM (≈ 5.02 µg/mL) | 7.6 µM (≈ 2.51 µg/mL) | 7.6 µM (≈ 2.51 µg/mL) | 15.2 µM (≈ 5.02 µg/mL) | 7.6 µM (≈ 2.51 µg/mL) | 15.2 µM (≈ 5.02 µg/mL) | 15.2 µM (≈ 5.02 µg/mL) | 15.2 µM (≈ 5.02 µg/mL) | 15.2 µM (≈ 5.02 µg/mL) | 15.2 µM (≈ 5.02 µg/mL) | 15.2 µM (≈ 5.02 µg/mL) | MBC (Escherichia coli [2]): 15.2 µM (≈ 5.02 µg/mL); MBC (Micrococcus flavus [3]): 15.2 µM (≈ 5.02 µg/mL); MIC (Micrococcus flavus [6]): 7.6 µM (≈ 2.51 µg/mL); MBC (Bacillus cereus [8]): 15.2 µM (≈ 5.02 µg/mL); Activity (Mus musculus [10]): Non-toxic; MIC (Escherichia coli [12]): 7.6 µM (≈ 2.51 µg/mL); MIC (Bacillus cereus [13]): 7.6 µM (≈ 2.51 µg/mL); MBC (Listeria monocytogenes [14]): 60.6 µM (≈ 20 µg/mL); MIC (Pseudomonas aeruginosa [19]): 30.3 µM (≈ 10 µg/mL); MBC (Pseudomonas aeruginosa [21]): 60.6 µM (≈ 20 µg/mL); MIC (Listeria monocytogenes [22]): 30.3 µM (≈ 10 µg/mL); inhibition in vivo at 10 µmol/kg (Mus musculus [23]): 67.3%; MIC (Staphylococcus aureus [25]): 30.3 µM (≈ 10 µg/mL); MBC (Staphylococcus aureus [26]): 60.6 µM (≈ 20 µg/mL); inhibition ([27]; concentration not given here): 50%; IC50 ([28]; read-out: IC50): 95 µM
CC(=O)N1CCN(c2ccc(OCC3COC(Cn4ccnc4)(c4ccc(Cl)cc4Cl)O3)cc2)CC1 (configuration not stated) [KETOCONAZOLE] | 950 µM (≈ 505 µg/mL) | 3800 µM (≈ 2020 µg/mL) | 380 µM (≈ 202 µg/mL) | 4750 µM (≈ 2520 µg/mL) | 3800 µM (≈ 2020 µg/mL) | 3800 µM (≈ 2020 µg/mL) | 2850 µM (≈ 1510 µg/mL) | 380 µM (≈ 202 µg/mL) | 380 µM (≈ 202 µg/mL) | 950 µM (≈ 505 µg/mL) | 5700 µM (≈ 3030 µg/mL) | 950 µM (≈ 505 µg/mL) | –
COc1ccc2c(c1)c(CC(=O)O)c(C)n2C(=O)c1ccc(Cl)cc1 [INDOMETHACIN] | – | – | – | – | – | – | – | – | – | – | – | – | inhibition [27]: inactive; IC50 [28]: Not Active
